High-throughput results (PubChem)
SKN-1 inh = C. elegans SKN-1 inhibition; C. elegans VP596 Pgst-4::GFP/RFP ratio, acrylamide-induced, 24 h; inhibition, % at 21.8 µM; 0.49% of 360,000 active;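 active means interference check ratio from 0.5 to 1.5 plus GFP to RFP signal ratio inhibition reaching or exceeding a fixed threshold, cut at about 30% in these data, passing the limit was not always enough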
MT1-MMP act inh = blocks activation of human MT1-MMP; P50281; HT1080 RFP-PRO-GFP cells, GFP/RFP ratio fluorescence, overnight; percent of plate control window, DMSO zero; GFP/RFP ratio change, % at 20 µM; 0.061% of 360,000 active; AID 651647;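 active means GFP/RFP ratio change of at least 30% with cell ATP level not reduced by more than half and red fluorescence within 50% of control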
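Compound: 20 µM single dose, 1% DMSO / System: HT1080 RFP-PRO-GFP cells / Controls: DMSO and RFP-L50D-GFP cell wells / Read-out basis: GFP/RFP fluorescence ratio / Schedule: overnight compound exposure at 37 °C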
FAS-TE inh = inhibitors of human fatty acid synthase thioesterase domain | recombinant FAS-TE, OMFH fluorogenic substrate, fluorescence endpoint | inhibition, % at 15 µM | 0.67% of 360,000 active;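 active means compounds whose normalised, plate-corrected inhibition of enzyme fluorescence in the single-dose primary screen is 50% or more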;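 further: 0% = DMSO with enzyme and 100% = substrate without enzyme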
Target sequence (P49327 whole entry, looked up, the tested form may be a part): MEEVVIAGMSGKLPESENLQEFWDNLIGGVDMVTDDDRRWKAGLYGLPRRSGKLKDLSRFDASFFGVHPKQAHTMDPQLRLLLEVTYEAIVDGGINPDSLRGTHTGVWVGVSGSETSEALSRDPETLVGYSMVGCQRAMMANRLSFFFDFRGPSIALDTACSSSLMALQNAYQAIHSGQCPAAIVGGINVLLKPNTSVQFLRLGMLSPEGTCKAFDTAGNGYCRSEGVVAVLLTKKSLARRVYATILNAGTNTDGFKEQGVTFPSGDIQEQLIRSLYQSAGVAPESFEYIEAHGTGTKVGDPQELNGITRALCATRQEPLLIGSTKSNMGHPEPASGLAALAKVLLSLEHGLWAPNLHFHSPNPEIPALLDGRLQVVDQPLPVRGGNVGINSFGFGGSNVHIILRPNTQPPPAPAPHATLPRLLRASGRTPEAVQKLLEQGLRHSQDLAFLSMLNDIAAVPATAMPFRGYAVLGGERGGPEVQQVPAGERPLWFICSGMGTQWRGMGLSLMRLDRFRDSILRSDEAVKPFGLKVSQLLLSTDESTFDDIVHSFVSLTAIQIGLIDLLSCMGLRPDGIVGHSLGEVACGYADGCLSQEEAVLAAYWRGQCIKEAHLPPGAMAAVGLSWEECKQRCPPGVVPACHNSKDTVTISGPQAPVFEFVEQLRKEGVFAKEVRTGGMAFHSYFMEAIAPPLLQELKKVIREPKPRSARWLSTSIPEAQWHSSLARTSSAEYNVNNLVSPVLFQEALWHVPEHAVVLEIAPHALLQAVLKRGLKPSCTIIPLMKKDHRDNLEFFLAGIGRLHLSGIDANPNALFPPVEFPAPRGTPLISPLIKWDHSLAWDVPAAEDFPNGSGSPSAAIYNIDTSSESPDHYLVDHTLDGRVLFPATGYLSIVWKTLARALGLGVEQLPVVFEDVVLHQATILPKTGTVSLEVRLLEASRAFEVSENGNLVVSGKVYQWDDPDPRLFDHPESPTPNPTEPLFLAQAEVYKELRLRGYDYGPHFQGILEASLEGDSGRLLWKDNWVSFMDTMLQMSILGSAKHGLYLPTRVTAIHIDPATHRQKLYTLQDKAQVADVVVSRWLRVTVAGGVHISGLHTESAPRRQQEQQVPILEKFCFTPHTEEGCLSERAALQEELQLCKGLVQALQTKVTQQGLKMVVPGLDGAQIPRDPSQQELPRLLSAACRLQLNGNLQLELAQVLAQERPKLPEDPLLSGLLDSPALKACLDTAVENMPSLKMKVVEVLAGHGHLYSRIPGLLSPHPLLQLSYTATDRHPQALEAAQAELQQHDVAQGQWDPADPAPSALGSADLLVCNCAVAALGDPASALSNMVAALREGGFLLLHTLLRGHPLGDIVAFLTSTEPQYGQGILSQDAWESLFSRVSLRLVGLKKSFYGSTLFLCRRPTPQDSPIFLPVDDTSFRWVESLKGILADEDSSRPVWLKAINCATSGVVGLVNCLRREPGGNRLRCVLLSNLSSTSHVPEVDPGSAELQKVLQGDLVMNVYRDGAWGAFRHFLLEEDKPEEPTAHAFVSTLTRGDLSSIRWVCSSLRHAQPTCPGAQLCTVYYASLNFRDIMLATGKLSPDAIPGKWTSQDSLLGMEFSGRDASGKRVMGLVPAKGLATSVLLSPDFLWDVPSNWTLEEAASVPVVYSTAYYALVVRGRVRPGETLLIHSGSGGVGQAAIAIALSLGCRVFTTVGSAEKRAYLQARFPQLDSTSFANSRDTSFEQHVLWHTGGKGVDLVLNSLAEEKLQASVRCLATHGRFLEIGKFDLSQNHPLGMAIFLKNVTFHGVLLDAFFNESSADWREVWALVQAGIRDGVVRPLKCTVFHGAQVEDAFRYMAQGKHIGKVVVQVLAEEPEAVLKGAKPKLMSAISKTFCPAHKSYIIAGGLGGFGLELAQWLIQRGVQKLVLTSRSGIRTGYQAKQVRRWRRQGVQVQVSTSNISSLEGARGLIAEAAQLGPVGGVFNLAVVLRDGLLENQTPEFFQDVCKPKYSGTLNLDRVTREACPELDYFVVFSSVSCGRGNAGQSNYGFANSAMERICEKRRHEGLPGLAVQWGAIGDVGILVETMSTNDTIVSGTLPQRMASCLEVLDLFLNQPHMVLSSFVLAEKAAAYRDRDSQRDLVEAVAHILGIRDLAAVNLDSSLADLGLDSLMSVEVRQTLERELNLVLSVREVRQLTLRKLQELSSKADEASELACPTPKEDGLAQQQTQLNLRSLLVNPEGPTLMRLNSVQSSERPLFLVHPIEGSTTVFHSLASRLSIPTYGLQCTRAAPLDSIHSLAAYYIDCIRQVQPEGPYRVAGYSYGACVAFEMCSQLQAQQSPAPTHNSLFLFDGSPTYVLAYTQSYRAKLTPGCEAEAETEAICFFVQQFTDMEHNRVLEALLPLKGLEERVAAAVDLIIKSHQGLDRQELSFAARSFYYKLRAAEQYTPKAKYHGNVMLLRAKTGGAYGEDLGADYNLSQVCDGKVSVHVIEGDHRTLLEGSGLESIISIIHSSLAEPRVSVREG
iPSC survival up = enhancers of human iPSC single-cell survival. hiPSC single-cell survival, ATPlite luminescence; 100% = ROCK inhibitor wells, 0% = DMSO. survival enhancement, % at 20 µM. 0.044% of 360,000 active. AID 602274; in the data active means survival enhancement above about 18%;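 further: cells exposed to compounds for 16 hours before the ATP read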
DAGLB inhibitor = blocks human DAGLB lipase activity | AID 504411 | inhibition, % at 5.17 µM | 0.059% of 340,000 active | Q8NCG7 | HEK293T DAGLB membrane lysate, EnzChek fluorogenic substrate; in the data active means inhibition above about 34%;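 further: 0% = enzyme with vehicle and 100% = wells lacking enzyme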
FAS-TE conf = FAS thioesterase (human) inhibition, confirmation; shares compounds with FAS-TE inh; recombinant FAS-TE, OMFH fluorogenic substrate, fluorescence; inhibition, % at 15 µM; 45% of 2,300 active;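 active means compounds inhibiting the enzyme by at least 50% at 15 µM in any one of the replicates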;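 further: 0% = enzyme with DMSO only and 100% = wells lacking enzyme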
The depositor's hits bear a star. This is a sample that favours compounds with a hit; in the whole collection about 1.3% have one here.

How did COc1ccc(Br)c(Cn2c(C)c(C(=O)NCCC#N)sc2=O)c1 do in these assays?
SKN-1 inh: -14; MT1-MMP act inh: 3; FAS-TE inh: -1; iPSC survival up: 0

What do the screens show for `COC(=O)N1C(=O)[C@](Cc2ccccc2)(c2ccccc2)N1C(=O)OC`?
SKN-1 inh: -5; MT1-MMP act inh: -2; FAS-TE inh: 63*; iPSC survival up: -3; DAGLB inhibitor: 1; FAS-TE conf: 75*

What do the screens show for `CCCn1c(COc2ccccc2)nc2ccccc21`?
SKN-1 inh: -11; MT1-MMP act inh: -2; FAS-TE inh: 3; iPSC survival up: -1; DAGLB inhibitor: -3

How did Cc1ccc(S(=O)ONc2cccc(NOS(=O)c3ccc(C)cc3)c2)cc1 (centres undefined) do in these assays?
SKN-1 inh: -8; MT1-MMP act inh: -3; FAS-TE inh: 10; iPSC survival up: 4; DAGLB inhibitor: 2

Results for O=[N+]([O-])c1cccc2ccc(/C=C/c3ccc(C(F)(F)F)cc3)nc12 ?
SKN-1 inh: 12; MT1-MMP act inh: -1; FAS-TE inh: 27; iPSC survival up: -2; DAGLB inhibitor: -2

What do the screens show for `O=C(Nc1cc(S(=O)(=O)N2CCOCC2)ccc1N1CCCC1)c1ccc2c(c1)S(=O)(=O)c1ccccc1C2=O`?
SKN-1 inh: 12; MT1-MMP act inh: 1; FAS-TE inh: 79*; iPSC survival up: -1; DAGLB inhibitor: 14; FAS-TE conf: 20

How did O=C(CSc1nc2ccccc2s1)N/N=C/c1ccco1 do in these assays?
SKN-1 inh: -5; MT1-MMP act inh: 3; FAS-TE inh: -9; iPSC survival up: -2; DAGLB inhibitor: -1

What do the screens show for `Brc1ccccc1-n1nnc(-c2nccs2)n1`?
SKN-1 inh: 26; MT1-MMP act inh: 1; FAS-TE inh: -8; iPSC survival up: 0; DAGLB inhibitor: -3

What do the screens show for `COc1ccc2c(c1)C(=O)N1[C@H]3c4cc(C)ccc4OC[C@@H]3[C@H](c3ccccc3)[C@]1(C)C(=O)N2`?
SKN-1 inh: 7; MT1-MMP act inh: -24; FAS-TE inh: 73*; iPSC survival up: 4; DAGLB inhibitor: -6; FAS-TE conf: 35

What do the screens show for `CN1c2ccccc2C(C)(C)C12CC(c1cccc(S(=O)(=O)N3CCCC3)c1)=NO2` (centres undefined)?
SKN-1 inh: -1; MT1-MMP act inh: 1; FAS-TE inh: 74*; iPSC survival up: 2; DAGLB inhibitor: -2; FAS-TE conf: 15

What do the screens show for `CC(=O)N1N=C(c2cccc([N+](=O)[O-])c2)OC1c1cccc(Br)c1` (centres undefined)?
SKN-1 inh: 3; MT1-MMP act inh: 1; FAS-TE inh: 54*; iPSC survival up: 0; DAGLB inhibitor: -2; FAS-TE conf: 60*

Results for CCOC(=O)C(C(=O)OCC)C(=O)c1cccc2ccc3ccccc3c12 ?
SKN-1 inh: 17; MT1-MMP act inh: 1; FAS-TE inh: 0; iPSC survival up: -1; DAGLB inhibitor: -6

How did COc1ccc(-c2ccc3c(c2)S(=O)(=O)c2cccc(C(=O)N4CCN(c5c(Cl)cncc5Cl)CC4)c2C3=O)cc1OC do in these assays?
SKN-1 inh: 5; MT1-MMP act inh: 0; FAS-TE inh: 68*; iPSC survival up: 1; DAGLB inhibitor: 8; FAS-TE conf: -2

Results for CC1(C(=O)NS(=O)(=O)C2CC2)CCN(C(=O)COCc2ccccc2)C1 (centres undefined) ?
SKN-1 inh: -11; MT1-MMP act inh: -3; FAS-TE inh: -4; iPSC survival up: -3
